4 compounds from ChEMBL document CHEMBL1137426, “Bivalent inhibitors of glutathione S-transferase: the effect of spacer length on isozyme selectivity” (Bioorg Med Chem Lett, 2006) can be followed below.

Test [1] deals with T1, Glutathione S-transferase A1 (Homo sapiens, UniProt P08263).
T1 sequence (P08263 whole entry): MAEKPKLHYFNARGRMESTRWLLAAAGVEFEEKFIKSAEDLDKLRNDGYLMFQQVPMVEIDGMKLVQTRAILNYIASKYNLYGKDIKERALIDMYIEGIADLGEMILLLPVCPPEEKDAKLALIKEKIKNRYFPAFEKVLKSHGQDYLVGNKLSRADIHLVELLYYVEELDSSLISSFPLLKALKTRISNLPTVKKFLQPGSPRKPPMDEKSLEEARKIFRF
Briefly: Inhibition of GST A1-1.

The species named for a further test is Homo sapiens. In words: Selectivity for GST A1-1 over GST P1-1. In short, it runs like this:
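Ratio of IC50s from CDNB–GSH conjugation assays. Each E. coli-expressed, purified enzyme at 20 nM, GSH and CDNB at the respective K_M. Inhibitor diluted from DMSO stock into water, final DMSO <1%. Absorbance at 340 nm for 1 min, four-log concentration span, triplicate.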

Test [2] has as its target Glutathione S-transferase P (Homo sapiens, UniProt P09211). In words: Inhibition of GST P1-1.

Sequence of Glutathione S-transferase P (P09211 whole entry): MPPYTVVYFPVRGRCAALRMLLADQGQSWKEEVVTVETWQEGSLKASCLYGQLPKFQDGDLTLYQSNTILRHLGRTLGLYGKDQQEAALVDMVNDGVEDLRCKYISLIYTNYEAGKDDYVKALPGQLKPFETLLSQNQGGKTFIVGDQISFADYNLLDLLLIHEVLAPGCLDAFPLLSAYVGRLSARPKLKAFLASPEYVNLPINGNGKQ

In the case of `C=C(CC)C(=O)c1ccc(OCC(=O)O)c(Cl)c1Cl` [ETHACRYNIC ACID], half-maximal inhibition in test [1] (IC50) required 5000 nM.

As for `C=C(CC)C(=O)c1ccc(OCC(=O)NCCCC(=O)NCc2cccc(C(N)=O)c2)c(Cl)c1Cl`, the Selectivity ratio in the test listed under Homo sapiens worked out at 1.1. The IC50 came out at 13800 nM in test [1] and 15 µM in test [2].

Regarding `C=C(CC)C(=O)c1ccc(OCC(=O)NCc2cc(CNC(=O)COc3ccc(C(=O)C(=C)CC)c(Cl)c3Cl)cc(C(N)=O)c2)c(Cl)c1Cl`, the Selectivity ratio in the test listed under Homo sapiens stood at 30. Further, 32.7 nM corresponded to half-maximal inhibition in test [1] (IC50).

For `C=C(CC)C(=O)c1ccc(OCC(=O)NCC(=O)NCc2cc(CNC(=O)CNC(=O)COc3ccc(C(=O)C(=C)CC)c(Cl)c3Cl)cc(C(N)=O)c2)c(Cl)c1Cl`, the Selectivity ratio in the test filed under Homo sapiens was determined as 29. For the same compound, the IC50 in test [1] is 24 nM; in test [2], 0.704 µM.

The IC50 is the midpoint of a concentration-inhibition curve. A lower IC50 goes with greater potency in that assay.
